Tests used:
[1] = molecular target: RAC-alpha serine/threonine-protein kinase (Homo sapiens, UniProt P31749); assay: Inhibition of AKT
[2] = test system: HFF; assay: Antiproliferative activity against human HFF cells; format: functional, cell-based
Method in brief: (§1)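 Cell proliferation inhibition in tumour lines (BT474, LNCaP) and non-tumour HFF cells; values are the mean of at least two experiments.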

[3] = test system: BT-474; assay: Antiproliferative activity against human BT474 cells; format: functional, cell-based; method in brief: as §1
[4] = molecular target: RAC-gamma serine/threonine-protein kinase (Homo sapiens, UniProt Q9Y243); assay: Inhibition of AKT3
RAC-gamma serine/threonine-protein kinase, sequence (Q9Y243 whole entry): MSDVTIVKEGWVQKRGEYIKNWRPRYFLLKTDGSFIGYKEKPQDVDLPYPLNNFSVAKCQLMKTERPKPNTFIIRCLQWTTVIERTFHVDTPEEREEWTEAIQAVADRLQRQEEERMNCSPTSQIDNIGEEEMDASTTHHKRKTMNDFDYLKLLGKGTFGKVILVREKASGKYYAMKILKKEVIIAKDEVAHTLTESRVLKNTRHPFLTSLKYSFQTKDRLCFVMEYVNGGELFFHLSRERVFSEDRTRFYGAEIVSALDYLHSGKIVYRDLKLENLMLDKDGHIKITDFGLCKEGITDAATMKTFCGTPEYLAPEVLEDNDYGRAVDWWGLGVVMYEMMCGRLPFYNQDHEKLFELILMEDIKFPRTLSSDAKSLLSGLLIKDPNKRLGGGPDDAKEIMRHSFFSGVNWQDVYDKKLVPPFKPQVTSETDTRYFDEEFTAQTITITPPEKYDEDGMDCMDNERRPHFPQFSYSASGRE

[5] = test system: LNCaP; assay: Antiproliferative activity against human LNCAP cells; format: functional, cell-based; method in brief: as §1
[6] = test system: Mus musculus; assay: Inhibition of GSK3B phosphorylation in human BT474 cells xenografted in ip dosed mouse; format: functional, organism-based; conditions: BT-474
Method in brief: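 Mice bearing BT474 xenografts were dosed ip at […], 12.5 or 25 mg/kg, with a vehicle control group. GSK3b phosphorylation in the tumours was the read-out.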

RAC-alpha serine/threonine-protein kinase, sequence (P31749 whole entry): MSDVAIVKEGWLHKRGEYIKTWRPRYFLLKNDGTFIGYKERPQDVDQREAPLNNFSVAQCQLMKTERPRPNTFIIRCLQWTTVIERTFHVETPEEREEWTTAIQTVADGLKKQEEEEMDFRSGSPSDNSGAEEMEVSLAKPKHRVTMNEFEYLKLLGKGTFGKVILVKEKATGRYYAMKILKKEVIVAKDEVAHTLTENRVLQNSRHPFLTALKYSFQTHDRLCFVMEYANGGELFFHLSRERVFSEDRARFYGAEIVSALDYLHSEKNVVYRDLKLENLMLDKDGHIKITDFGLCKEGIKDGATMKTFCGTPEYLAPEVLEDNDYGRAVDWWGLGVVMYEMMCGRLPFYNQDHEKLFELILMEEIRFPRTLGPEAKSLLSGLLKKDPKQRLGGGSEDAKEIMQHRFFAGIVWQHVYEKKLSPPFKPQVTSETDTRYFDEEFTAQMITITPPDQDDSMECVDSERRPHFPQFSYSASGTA

Structure (SMILES)	IC50 [1] [nM]	IC50 [2] [nM]	IC50 [3] [nM]	IC50 [4] [nM]	IC50 [5] [nM]	Ki [1] [nM]	inhibition [6]
CCn1c(-c2nonc2N)nc2c(C#CC(C)(C)O)nc(OC[C@H](N)c3ccccc3)cc21 [GSK-943949A]	3	5000	2100	17	124		
CCn1c(-c2nonc2N)nc2c(C#CC(C)(C)O)nc(OCCNC)cc21	12	17000	3190		896		
CCn1c(-c2nonc2N)nc2c(C#CC(C)(C)O)nc(CCN)cc21	4	24000	1090		2020		
CCn1c(-c2nonc2N)nc2c(C#CC(C)(C)O)nc(OC[C@H](C)N)cc21	13	28000	4860		560		
CCn1c(-c2nonc2N)nc2c(C#CC(C)(C)O)nc(CN(C)C)cc21	2	30000	357		114		
CCn1c(-c2nonc2N)nc2c(C#CC(C)(C)O)nc(OCCN)cc21	5	5000	1080	43	497	6	
CCn1c(-c2nonc2N)nc2c(C#CC(C)(C)O)nc(CNC)cc21	3	5900	439		201		
CCn1c(-c2nonc2N)nc2c(C#CC(C)(C)O)nc(O[C@@H](CN)c3ccccc3)cc21	1	519	35	1	27	0.4	Dose-dependent effect
CCn1c(-c2nonc2N)nc2c(C#CC(C)(C)O)nc(OC[C@@H](C)N)cc21	8	17000	860		220		
CCn1c(-c2nonc2N)nc2c(C#CC(C)(C)O)nc(CCCN)cc21	3	23000	3520	30	4720		
CCn1c(-c2nonc2N)nc2c(C#CC(C)(C)O)nc(CN)cc21	6	24000	806		296		
CCn1c(-c2nonc2N)nc2c(C#CC(C)(C)O)nc(OC[C@H](N)Cc3ccccc3)cc21	0.6	8000	742	3	20	0.2	
CCn1c(-c2nonc2N)nc2c(C#CC(C)(C)O)nc(O[C@@H](CCN)c3ccccc3)cc21	2	11000	1		5	0.2	
CCn1c(-c2nonc2N)nc2c(C#CC(C)(C)O)nc(OC[C@@H](N)c3ccccc3)cc21 [GSK-938890A]	5	20000	3440	49	176		
CCn1c(-c2nonc2N)nc2c(C#CC(C)(C)O)nc(O[C@H](CCN)c3ccccc3)cc21	4	29000	224	65	85	1.9	
CCn1c(-c2nonc2N)nc2c(C#CC(C)(C)O)nc(OCCCCN)cc21	63	30000	20000		6160		
CCn1c(-c2nonc2N)nc2c(C#CC(C)(C)O)ncc(OC[C@H]3CCCNC3)c21 [GSK-690693]		> 23000	69		21		
CCn1c(-c2nonc2N)nc2c(C#CC(C)(C)O)nc(OC[C@@H](N)Cc3ccccc3)cc21	3	7000	1500		101		
CCn1c(-c2nonc2N)nc2c(C#CC(C)(C)O)nc(O[C@H](CN)c3ccccc3)cc21	3	20000	124		68	3	
CCn1c(-c2nonc2N)nc2c(C#CC(C)(C)O)nc(CN3CCCC3)cc21 [GSK-1000163A]	6	30000	1250	22	313		
CCn1c(-c2nonc2N)nc2c(C#CC(C)(C)O)nc(OCCCN)cc21	16	30000	7120		3180	115	
